Measured values taken from ChEMBL document CHEMBL4196108, “5-Aroylindoles Act as Selective Histone Deacetylase 6 Inhibitors Ameliorating Alzheimer's Disease Phenotypes” (J Med Chem, 2018).
The source made the active and inactive calls. No cut-off for these calls is given here.

What was measured:
[1] = biological target: T1, Protein deacetylase HDAC6 (Homo sapiens) (UniProt Q9UBN7); assay: Inhibition of HDAC6 in human SH-SY5Y cells transfected with pCAX FLAG APP and pRK5-EGFP-Tau P301L plasmids assessed as increase in HSP90 acetylation at 1 uM after 24 hrs by coimmunoprecipitation analysis; type: cell-based
T1 sequence (whole entry): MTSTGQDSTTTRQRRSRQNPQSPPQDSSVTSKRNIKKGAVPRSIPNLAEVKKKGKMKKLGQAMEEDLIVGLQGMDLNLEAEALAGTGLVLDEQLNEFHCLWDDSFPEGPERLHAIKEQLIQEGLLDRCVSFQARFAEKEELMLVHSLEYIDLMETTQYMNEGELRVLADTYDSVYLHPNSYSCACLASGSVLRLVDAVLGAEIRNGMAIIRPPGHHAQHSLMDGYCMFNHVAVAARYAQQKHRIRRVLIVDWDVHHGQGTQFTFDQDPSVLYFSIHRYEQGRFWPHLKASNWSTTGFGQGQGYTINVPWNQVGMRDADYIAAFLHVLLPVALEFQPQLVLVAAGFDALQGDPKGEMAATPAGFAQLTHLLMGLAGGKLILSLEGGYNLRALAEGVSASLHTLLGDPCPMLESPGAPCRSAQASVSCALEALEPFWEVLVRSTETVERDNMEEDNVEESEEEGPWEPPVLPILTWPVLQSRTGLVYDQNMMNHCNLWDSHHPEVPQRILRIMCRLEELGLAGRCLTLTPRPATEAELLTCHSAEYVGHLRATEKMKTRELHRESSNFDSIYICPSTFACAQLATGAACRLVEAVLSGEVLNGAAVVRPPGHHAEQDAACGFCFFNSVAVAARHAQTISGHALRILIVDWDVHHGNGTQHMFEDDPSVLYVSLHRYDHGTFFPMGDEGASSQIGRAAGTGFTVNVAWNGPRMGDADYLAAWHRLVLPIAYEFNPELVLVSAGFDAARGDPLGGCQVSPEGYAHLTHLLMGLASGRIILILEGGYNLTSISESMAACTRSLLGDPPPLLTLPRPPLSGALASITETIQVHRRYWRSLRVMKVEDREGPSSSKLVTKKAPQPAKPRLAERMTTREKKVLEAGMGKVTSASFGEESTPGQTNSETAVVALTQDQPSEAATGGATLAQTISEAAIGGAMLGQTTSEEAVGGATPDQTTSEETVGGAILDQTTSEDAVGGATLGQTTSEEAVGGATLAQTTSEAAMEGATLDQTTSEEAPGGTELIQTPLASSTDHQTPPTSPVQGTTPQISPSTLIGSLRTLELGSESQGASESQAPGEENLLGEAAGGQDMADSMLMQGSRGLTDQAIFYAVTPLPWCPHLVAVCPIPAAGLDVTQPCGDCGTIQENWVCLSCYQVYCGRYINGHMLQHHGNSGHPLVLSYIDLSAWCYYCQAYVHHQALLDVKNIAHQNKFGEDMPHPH
Outline: (§1)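 SH-SY5Y and Neuro-2a cells cotransfected 24 h with APP695/Tau P301L plasmids, treated 24 h at 1 µM (ACY-1215 reference). 30 µg lysate immunoprecipitated overnight at 4 °C with anti-HDAC6 or anti-acetyl-lysine antibodies plus protein A/G beads, run on 8% SDS-PAGE, probed for Hsp90; Hsp70 by immunoblot. Three independent experiments.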

[2] = biological target: T2, Protein deacetylase HDAC6 (Mus musculus) (UniProt Q9Z2V5); assay: Inhibition of HDAC6 in mouse Neuro-2a cells transfected with pCAX FLAG APP and pRK5-EGFP-Tau P301L plasmids assessed as increase in HSP90 acetylation at 1 uM after 24 hrs by coimmunoprecipitation analysis; type: cell-based; outline: as §1
T2 sequence (whole entry): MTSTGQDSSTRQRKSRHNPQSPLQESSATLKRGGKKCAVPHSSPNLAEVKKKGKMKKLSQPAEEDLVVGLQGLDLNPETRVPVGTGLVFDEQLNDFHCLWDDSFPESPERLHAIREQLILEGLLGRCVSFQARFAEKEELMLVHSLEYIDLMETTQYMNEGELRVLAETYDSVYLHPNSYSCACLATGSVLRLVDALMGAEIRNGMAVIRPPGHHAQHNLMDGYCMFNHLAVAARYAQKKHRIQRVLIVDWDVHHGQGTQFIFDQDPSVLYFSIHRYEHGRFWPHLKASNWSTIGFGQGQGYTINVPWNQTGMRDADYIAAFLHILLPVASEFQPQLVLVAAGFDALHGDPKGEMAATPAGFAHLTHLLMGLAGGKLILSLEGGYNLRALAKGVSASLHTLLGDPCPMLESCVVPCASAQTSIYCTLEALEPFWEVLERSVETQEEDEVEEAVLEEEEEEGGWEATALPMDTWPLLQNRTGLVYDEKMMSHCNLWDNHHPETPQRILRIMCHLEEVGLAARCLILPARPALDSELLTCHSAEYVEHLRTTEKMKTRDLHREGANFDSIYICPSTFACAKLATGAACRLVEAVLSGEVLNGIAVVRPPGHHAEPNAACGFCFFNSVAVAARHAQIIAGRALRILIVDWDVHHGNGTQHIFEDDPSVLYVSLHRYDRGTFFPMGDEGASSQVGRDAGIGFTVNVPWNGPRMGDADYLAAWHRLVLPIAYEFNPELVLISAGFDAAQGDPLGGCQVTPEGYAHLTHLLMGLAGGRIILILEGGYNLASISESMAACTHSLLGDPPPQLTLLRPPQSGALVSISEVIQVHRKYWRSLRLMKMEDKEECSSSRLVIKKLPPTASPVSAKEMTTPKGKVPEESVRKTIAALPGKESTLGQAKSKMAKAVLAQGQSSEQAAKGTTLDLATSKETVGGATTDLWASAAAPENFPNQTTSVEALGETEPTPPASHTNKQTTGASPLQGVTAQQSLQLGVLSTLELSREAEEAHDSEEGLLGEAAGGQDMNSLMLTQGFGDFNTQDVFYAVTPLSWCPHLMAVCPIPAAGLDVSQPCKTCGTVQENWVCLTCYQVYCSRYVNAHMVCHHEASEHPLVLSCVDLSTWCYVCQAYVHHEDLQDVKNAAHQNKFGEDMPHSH

[3] = Toxicity in Balb/c mouse assessed as survival rate at 1000 mg/kg, ip qd administered for 6 days followed by 1 week recovery (reference value: 100%); type: organism-based; conditions: in vivo
[4] = Toxicity in Balb/c mouse assessed as survival rate at 100 mg/kg, ip qd administered for 6 days followed by 1 week recovery (reference value: 100%); type: organism-based; conditions: in vivo
[5] = biological target: T1, Protein deacetylase HDAC6 (Homo sapiens); assay: Inhibition of HDAC6 in human SH-SY5Y cells transfected with pCAX FLAG APP and pRK5-EGFP-Tau P301L plasmids assessed as reduction in Tau P301L mutant level in cytosol at 1 uM after 24 hrs by Western blot analysis; type: cell-based
Outline: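 Cotransfected SH-SY5Y cells (1 × 10^7) treated 24 h at 1 µM, lysed in sucrose/HEPES pH 7.2 buffer; 190,000 g supernatant = cytosol. Pellet treated with 5 µM nocodazole, re-spun; residual pellet extracted with sodium carbonate pH 11.5 and washed in 1% SDS to give aggregate fraction. Equal protein by SDS-PAGE immunoblot.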

With COc1ccc(C(=O)c2ccc3c(ccn3Cc3ccc(C(=O)NO)cc3)c2)cc1 the inhibition [1] was “Active”, the inhibition [2] was “Active” and the survival [3] was 100%. The survival [4] was 100% and the inhibition [5] was “Active”.
